CSC inhib: cancer stem cell inhibition. inhibition, % at 7.5 µM. AID 2717. hit rate 1.1% among 300,000. cancer stem cell-like cells viability, luminescence; in the data active = inhibition above about 75%; inconclusive = no clear call, values can overlap the other calls; tested in HMLE shEcad cells
FN deposit inh: fibronectin deposition inhibition | hit rate 0.086% among 350,000 | AH1F fibroblasts, Alexa488-fibronectin deposition fluorescence, overnight | inhibition, % at 12.6 µM;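 active = mean inhibition across replicates of 30% or more, regardless of how many single replicates reach that level; inconclusive = mean under 30% yet at least half of replicates reach 30%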;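 note: positive control wells lacked labelled fibronectin entirely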
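Assay system: AH1F fibroblasts assembling fluorescent fibronectin matrix; Amount: 10000 AH1F cells per well; Buffer or medium: DMEM, 2% serum; Probe or stimulus: Alexa488-fibronectin, 24 nM final in well; Doses: single compound dose, delivered by pin transfer; Incubation: 1 h adhesion, overnight exposure; Measured by: fluorescence 485/525 nm; Read-out: fibronectin deposition inhibition.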
PfHsp90 yeast 2: growth inhibition of yeast expressing Plasmodium Hsp90; S. cerevisiae expressing PfHsp90, BacTiter-Glo ATP, 48 h; yeast lacking PDR1 and PDR3 efflux regulators; inhibition, % at 9.4 µM; hit rate 0.32% among 310,000; AID 504621;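 active = every replicate shows inhibition above about 80%, whatever the replicate mean, limit read from the data; inconclusive = mean inhibition reaches the set limit but some replicate falls short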;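 note: 0% = DMSO neutral controls and 100% = 20 µM radicicol positive controls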
Rtt109 Vps75: blocks Candida albicans Rtt109/Vps75 acetyltransferase activity | AID 540336 | inhibition, % at 34.9 µM | purified Rtt109/Vps75, ThioGlo CoA-SH fluorescence, 4 h | hit rate 0.16% among 330,000;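 active = inhibition of at least 50% in every replicate; inconclusive = best replicate reaches 50% inhibition but some replicates fall short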
Target sequence (Q5AAJ8 whole entry, looked up): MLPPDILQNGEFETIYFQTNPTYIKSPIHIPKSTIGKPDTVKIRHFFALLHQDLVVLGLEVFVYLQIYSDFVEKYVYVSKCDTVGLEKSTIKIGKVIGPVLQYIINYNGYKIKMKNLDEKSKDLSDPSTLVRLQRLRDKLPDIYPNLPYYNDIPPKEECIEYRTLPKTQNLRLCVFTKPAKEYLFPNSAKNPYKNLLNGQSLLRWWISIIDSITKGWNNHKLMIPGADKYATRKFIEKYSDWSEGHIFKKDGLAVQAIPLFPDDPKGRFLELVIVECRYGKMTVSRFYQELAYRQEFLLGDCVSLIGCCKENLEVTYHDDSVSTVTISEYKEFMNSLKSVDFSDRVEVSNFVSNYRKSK
SKKanGAS inh: inhibitors of SKKanGAS S. pyogenes growth in kanamycin (SK-promoter or general growth effect); BacTiter-Glo, 6 h; hit rate 1.3% among 300,000; inhibition, % at 7.5 µM;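 active = mean replicate score, as percent of positive control median, at least 50; inconclusive = mean below 50 but one replicate at or above 50; inactive = mean and every replicate below 50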;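 note: strain carries kanamycin resistance gene driven by streptokinase promoter and grows in 40 µg/ml kanamycin; loss of luminescence reflects streptokinase promoter inhibition or plain growth inhibition; 0% = median of DMSO wells and 100% = positive control at its reference dose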
PglD inh: blocks C. jejuni PglD acetyltransferase activity; purified PglD enzyme, DTNB colorimetric CoA detection; inhibition, % at 12.5 µM; hit rate 0.098% among 360,000; AID 602405; in the data active = inhibition above about 16%, passing the limit was not always enough; inconclusive = no clear call, values can overlap the other calls
The depositor's hits bear a star; u = inconclusive; x = not tested or not shown. In the library only some 1.7% were active in any assay of this set; here they are far more common.

SMILES	CSC inhib	FN deposit inh	PfHsp90 yeast 2	Rtt109 Vps75	SKKanGAS inh	PglD inh
C[C@H](O)C#Cc1ccc2c(c1)O[C@@H](CN(C)C)[C@H](C)CN([C@H](C)CO)S2(=O)=O	x	48*	x	x	x	2
COc1ccc(-n2c(=S)[nH]c3cc(C(=O)Nc4ccc(C)c(F)c4)ccc3c2=O)c(OC)c1	16	-10	-28	-3	76*	1
COc1ccc(OCC(=O)NNC(=S)NC(=O)c2ccc(Br)o2)cc1	x	2	11	-6	71*	1
Cc1ccc(S(=O)(=O)/N=C2\C=C(NS(=O)(=O)c3ccccc3)C(=O)c3ccccc32)c(C)c1	x	4	3	4	x	-2
COc1ccc(C(C)(C)C)cc1S(=O)(=O)N1CCC(C(N)=O)CC1	-15	3	25	1	2	x
C[C@H]1CN([C@@H](C)CO)C(=O)CCCn2cc(nn2)CO[C@H]1CN(C)S(=O)(=O)c1ccccc1F	x	-7	x	x	x	2
COC(=O)c1ccc(N2CCC(c3cc(-c4ccc(OC)cc4)n[nH]3)CC2)c([N+](=O)[O-])c1	7	x	-89	6	90*	-1
CC(=O)Nc1cccc(N2C(=O)CC(N3CCC(C(=O)N4CCCCC4)CC3)C2=O)c1 (stereo not drawn)	8	x	-15	-4	1	-5
CC(=O)N(C)C[C@H]1OCc2ccccc2-c2ccccc2C(=O)N([C@H](C)CO)C[C@H]1C	x	-3	x	x	x	0
CN1CCN(C2=C(NS(=O)(=O)c3cccs3)C(=O)c3ccccc3C2=O)CC1	8	0	10	-13	5	0
COc1ccc(-c2sc3cc(OC)c(OC)cc3c2C#CC(C)(C)O)cc1	17	12	-9	0	x	0
COc1ccc(S(=O)(=O)NC2CC3CCC2C3)cc1Br (stereo not drawn)	-13	1	114*	-1	17	-1
COc1ccc(CN(C)S(=O)(=O)c2ccc3c(c2)OCCO3)cc1	-5	4	11	7	51*	-2
CO[C@H]1CN(C)C(=O)c2cc(NC(=O)c3ccccc3F)ccc2OC[C@@H](C)N(CC2CCOCC2)C[C@@H]1C	x	-1	x	x	x	2
O=C(C[C@@H]1C[C@H]2c3cc(NC(=O)CC4CC4)ccc3O[C@H]2[C@@H](CO)O1)NCc1cccc(F)c1	x	4	x	x	x	1
Cc1cc(NC(=S)N(Cc2ccc(Cl)cc2)Cc2ccc(C(=O)O)cc2)ccc1Cl	5	4	-40	17	64*	-2
O=Cc1s/c(=N\S(=O)(=O)c2ccccc2)n(CCCCl)c1Cl	x	52*	26	-12	-2	x
COc1cc(-c2nc3ccc(C)cn3c2NCc2ccccc2)ccc1-c1cccc(Cl)c1	69	8	-4	-3	x	-5
NC(N)=N/N=C/c1ccc(OCc2ccccc2Cl)cc1	105*	x	28	10	16	1
Cc1[nH]n2c(=O)cc(C(C)(C)C)nc2c1-c1ccccc1	0	x	12	0	89*	2
Cc1cc(/C=C2\SC(=O)NC2=O)c(C)n1-c1ccc(N2CCOCC2)cc1	-16	13	-2	-11	100*	3
O=C(Nc1ccc(C(F)(F)F)cc1)N[C@@H]1CC[C@@H](CCn2cc(C3(O)CCCC3)nn2)O[C@@H]1CO	x	x	x	x	x	3
COc1ccc(C(c2c(O)ccc3ccccc23)N2CCOCC2)c(OC)c1 (stereo not drawn)	101*	-3	3	0	7	-4
Cc1cc(Nc2ccccc2)n(-c2ccccc2)n1	-11	x	-11	3	3	-2
O=C(CCN1C(=O)/C(=C/c2ccc(F)cc2)SC1=S)NC1C=CS(=O)(=O)C1 (stereo not drawn)	23	-7	0	-21	-4	3
SMILES	CSC inhib	FN deposit inh	PfHsp90 yeast 2	Rtt109 Vps75	SKKanGAS inh	PglD inh
C[C@@H]1CN([C@H](C)CO)C(=O)c2cccc(NC(=O)CCCCCC(=O)Nc3ccccc3N)c2O[C@@H]1CN(C)CC1CCCCC1	x	-13	x	x	x	x
CCCCOc1ccc(S(=O)(=O)N2CCCCC2)cc1	10	-2	8	-1	-10	0
CC(=O)c1c(O)cc(O)c(C(C)=O)c1O	-3	x	8	4	91*	7
C[C@H]1c2cccc(O)c2C(O)=C2C(=O)C3(O)C(O)=C(C(N)=O)C(=O)[C@@H](N(C)C)[C@@H]3[C@@H](O)[C@@H]21 (stereo partly drawn)	-8	7	-1	1	x	-1
O=C(NC(NC(=S)Nc1cccc(Cl)c1)C(Cl)(Cl)Cl)OCc1ccccc1 (stereo not drawn)	116*	x	12	-14	122*	-3
O=C(/C=C/c1ccccc1)CC(=O)c1ccccc1O	18	-5	-1	-11	50*	x
CCOC(=O)c1cccc(N2C(N)=NC(N)=NC2(C)C)c1	-41	x	-56	6	91*	-2
O=C(NC(=S)N(CCc1ccccc1)CCc1ccccc1)c1ccco1	26	-3	-59	20	82*	-2
Cn1ccnc1CC(O)(c1ccccc1)c1ccccc1	-8	-8	-13	0	-10	-1
O=C(c1ccc([N+](=O)[O-])o1)N1CCN(c2nc3c(F)cc(F)cc3s2)CC1	7	x	x	-8	24	4
COCC(=O)OCC(=O)Nc1cc(C)c(C)cc1[N+](=O)[O-]	-11	10	15	50*	1	x
Cc1nc(NC(=O)/C=C/c2ccccc2)sc1C(=O)Nc1ccc(Cl)cc1	-11	3	8	2	4	-1
CCOC(=O)c1ccc(NC(=O)CC2OCCN(CC)C2=O)cc1 (stereo not drawn)	-20	-20	u	3	-6	-4
COc1ccc(CNC(=O)c2c(N)n(CCCN3CCOCC3)c3nc4ccccc4nc23)cc1	83*	-2	14	7	14	-6
COc1ccc(N2C(N)=NC(N)=NC23CCCC3)cc1	3	x	-7	-12	-3	0
O=C(NC(=S)N1CCN(c2ccc(Cl)cc2[N+](=O)[O-])CC1)c1cccs1	20	x	-109	4	71*	-1
C=CCn1c(O)c(N=NC(=S)Nc2cccc(OC)c2)c2ccccc21	42	x	-64	8	87*	6
O=c1[nH]c(NNC(=S)NCc2ccccc2)nc2c1C1(CCCCC1)Cc1ccccc1-2	106*	1	x	6	101*	x
O=C1C=C(c2ccc(F)cc2OCc2ccccc2)C[C@@H](c2ccc(F)cc2)C1	93*	-9	15	-2	x	10
O=[N+]([O-])c1ccc(N/N=C/c2cccnc2)cc1	21	-5	-6	0	2	-30
COc1ccc(-c2nc(NC(=O)C3CC(=O)N(c4ccc5c(c4)OCCO5)C3)sc2C)cc1 (stereo not drawn)	53	11	11	-10	55*	x
Cc1cccc(S(=O)(=O)N[C@H]2CC[C@@H](CCNS(=O)(=O)c3ccccc3F)O[C@@H]2CO)c1	x	0	x	x	x	-3
CC1=NN(c2ccccc2)C(=O)/C1=C\C=C\c1ccccc1	102*	-6	x	x	3	-5
COc1c(N2CCN(C(=S)NCc3ccccc3)C(C)C2)c(F)cc2c(=O)c(C(=O)O)cn(C3CC3)c12 (stereo not drawn)	x	x	-24	-6	106*	8
CCc1cc[n+](C2=C([O-])c3ccccc3C(=O)/C2=N\S(=O)(=O)c2cccs2)cc1	3	2	-17	4	89*	x
O=C(NC1Cc2ccccc2C1)[C@H]1[C@H](CO)[C@H]2Cn3c(cccc3=O)[C@H]2N1C(=O)C1CC1	x	x	x	x	x	0
Cc1ccc(Nc2nc3nonc3[nH]c2=O)cc1Cl	2	-3	3	-2	106*	13

Assay outcomes: PubChem, Broad Institute
